In ChEMBL document CHEMBL1142313, “Parallel synthesis of a series of potentially brain penetrant aminoalkyl benzoimidazoles” (Bioorg Med Chem, 2008):
Calls of active or inactive are those of the source. No cut-off for these calls is given here.

Assays:
Format in all cases: functional, cell-based
[1] = target: Neuronal acetylcholine receptor subunit alpha-7 (Rattus norvegicus, UniProt Q05941); test: Agonist activity at rat alpha-7 nAChR expressed in GH4C1-F7 cells assessed as effect on calcium influx by FLIPR
Chain of Neuronal acetylcholine receptor subunit alpha-7 (Q05941 whole entry): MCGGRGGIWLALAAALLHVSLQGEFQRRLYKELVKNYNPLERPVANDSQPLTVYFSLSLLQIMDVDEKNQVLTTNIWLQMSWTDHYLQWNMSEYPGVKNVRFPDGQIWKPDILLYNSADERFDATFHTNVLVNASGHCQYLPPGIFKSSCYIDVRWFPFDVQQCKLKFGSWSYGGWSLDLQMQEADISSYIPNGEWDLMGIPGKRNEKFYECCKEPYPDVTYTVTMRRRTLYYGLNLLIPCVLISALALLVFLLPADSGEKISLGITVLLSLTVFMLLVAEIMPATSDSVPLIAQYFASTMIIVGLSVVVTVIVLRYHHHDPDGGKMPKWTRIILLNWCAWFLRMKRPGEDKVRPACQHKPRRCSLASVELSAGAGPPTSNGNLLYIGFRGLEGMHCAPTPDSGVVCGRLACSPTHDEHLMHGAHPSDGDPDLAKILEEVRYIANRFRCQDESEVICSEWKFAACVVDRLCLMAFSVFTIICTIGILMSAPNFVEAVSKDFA

[2] = target: Neuronal acetylcholine receptor subunit alpha-7 (Rattus norvegicus) (UniProt Q05941); test: Agonist activity at rat alpha-7 nAChR expressed in GH4C1-F7 cells assessed as effect on calcium influx at 5 uM by FLIPR relative to nicotine
Chain of Neuronal acetylcholine receptor subunit alpha-7 (Rattus norvegicus) (Q05941 whole entry): as above
Procedure, shortened: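 GH4C1-F7 cells stably expressing rat alpha7 nAChR were seeded at 100,000/well on poly-D-lysine plates and loaded with Fluo-4 (with pluronic acid and probenecid) for 30 min at 37 °C.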

[3] = target: Neuronal acetylcholine receptor subunit alpha-7 (Rattus norvegicus) (UniProt Q05941); test: Reversal of agonist activity at rat alpha-7 nAChR expressed in GH4C1-F7 cells assessed as effect on calcium influx at 10 uM in presence of methyllycaconitine by FLIPR
Procedure, shortened: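 GH4C1-F7 rat alpha7-nAChR cells loaded with Fluo-4/probenecid at 37 °C for 30 min, then washed in HBSS-20 mM Hepes with 2.5 mM probenecid, with or without MLA 1 µM. Compound added and Ca2+ fluorescence read by FLIPR, every second for 1 min then every 30 s for 10 min. Peak height taken as max-min. A signal lost in the presence of MLA marks alpha7 selectivity.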

Row | Activity [2] | SMILES | EC50 [1] | Activity [3]
1 | > 20% | CN1CCN(CCCn2c(COc3cccc(Cl)c3)nc3ccccc32)CC1 | 10000 nM | –
2 | > 20% | CN(C)CCCn1c(COc2ccccc2)nc2ccccc21 | 2600 nM | Active
3 | – | CN1[C@@H]2CC[C@H]1C[C@H](NC(=O)Nc1ccc(Br)cc1)C2 | 200 nM | –
4 | > 20% | Cc1ccc2nc(Cc3ccc(Br)cc3)n(CCCN(C)C)c2c1 | 1700 nM | Active
5 | – | O=C(Nc1ccccc1F)OC1CN2CCC1CC2 (stereo unspecified) | 600 nM | –

Row | SMILES | Activity [2] | EC50 [1] | Activity [3]
6 | CN1CCCC1CCn1c(Cc2ccc(Br)cc2)nc2ccccc21 (stereo unspecified) | > 20% | 2700 nM | Active
7 | CN(C)CCCn1c(Cc2ccc(Br)cc2)nc2ccccc21 | > 20% | 2600 nM | Active
